Laboratory results as given in ChEMBL document CHEMBL5154713, “Illuminating a Dark Kinase: Structure-Guided Design, Synthesis, and Evaluation of a Potent Nek1 Inhibitor and Its Effects on the Embryonic Zebrafish Pronephros” (J Med Chem, 2022).
pIC50: −log10 of the molar value.

How the values were obtained:
[1] = molecular target: T1, Serine/threonine-protein kinase Nek1 (Homo sapiens, UniProt Q96PY6); test: Inhibition of human recombinant NEK1 (1 to 505 residues) using ULight-p70 S6K peptide as substrate incubated for 30 mins by LANCE Ultra TR-FRET assay
T1 sequence (Q96PY6 whole entry): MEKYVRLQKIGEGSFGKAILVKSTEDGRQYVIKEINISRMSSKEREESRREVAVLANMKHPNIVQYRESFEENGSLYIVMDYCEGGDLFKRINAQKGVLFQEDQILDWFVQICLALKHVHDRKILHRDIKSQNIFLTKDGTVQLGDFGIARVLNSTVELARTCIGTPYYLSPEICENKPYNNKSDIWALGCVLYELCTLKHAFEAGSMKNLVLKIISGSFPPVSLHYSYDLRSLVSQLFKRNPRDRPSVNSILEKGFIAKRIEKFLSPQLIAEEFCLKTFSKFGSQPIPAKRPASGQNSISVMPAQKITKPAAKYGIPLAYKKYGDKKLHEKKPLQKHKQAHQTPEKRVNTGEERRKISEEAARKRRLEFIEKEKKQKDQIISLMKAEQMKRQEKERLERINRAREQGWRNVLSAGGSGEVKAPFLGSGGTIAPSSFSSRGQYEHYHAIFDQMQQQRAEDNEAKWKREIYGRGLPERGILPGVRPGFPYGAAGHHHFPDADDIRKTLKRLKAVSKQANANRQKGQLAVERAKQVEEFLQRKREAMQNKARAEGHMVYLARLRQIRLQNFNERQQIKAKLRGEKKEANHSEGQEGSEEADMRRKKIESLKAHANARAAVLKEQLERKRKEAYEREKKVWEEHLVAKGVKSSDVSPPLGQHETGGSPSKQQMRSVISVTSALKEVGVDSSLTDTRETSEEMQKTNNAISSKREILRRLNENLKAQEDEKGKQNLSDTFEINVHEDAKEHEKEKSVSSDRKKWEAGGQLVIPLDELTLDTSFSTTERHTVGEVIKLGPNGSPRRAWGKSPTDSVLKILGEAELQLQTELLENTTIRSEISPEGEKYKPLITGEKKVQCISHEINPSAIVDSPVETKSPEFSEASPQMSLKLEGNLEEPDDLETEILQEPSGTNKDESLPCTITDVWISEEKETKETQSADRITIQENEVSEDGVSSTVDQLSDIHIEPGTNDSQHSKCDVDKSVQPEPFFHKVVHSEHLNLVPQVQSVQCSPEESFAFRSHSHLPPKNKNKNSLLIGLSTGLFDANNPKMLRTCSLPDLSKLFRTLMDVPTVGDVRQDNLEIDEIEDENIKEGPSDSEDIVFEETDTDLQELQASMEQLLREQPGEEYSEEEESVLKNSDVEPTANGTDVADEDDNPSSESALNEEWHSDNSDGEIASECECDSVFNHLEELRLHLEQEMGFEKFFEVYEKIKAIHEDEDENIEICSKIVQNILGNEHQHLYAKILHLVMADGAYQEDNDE
Procedure, shortened: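 Recombinant human Nek1 (1−505, 0.02 nM) in 50 mM HEPES pH 7.5, 1 mM EGTA, 10 mM MgCl2, 0.2 mM DTT, 0.01% Tween20, with 50 nM ULight-p70 S6K peptide and 60 μM ATP, 30 min at 22 °C. Stopped with EDTA plus Eu anti-phospho antibody, 1 h signal development. Ten half-log concentrations from 30 μM (10 μM for some) to 1 nM. Mean of two experiments.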

[2] = molecular target: T2, Serine/threonine-protein kinase Nek1 (Homo sapiens) (UniProt Q96PY6); test: Inhibition of human recombinant NEK1 (1 to 505 residues) assessed as residual activity at 1 uM using RLGRDKYKTLRQIRQ as substrate incubated for 40 mins in presence of [gamma-33P]-ATP by radiometric scintillation counting assay relative to control
T2 sequence (whole entry): T1 sequence (Q96PY6 whole entry)
Procedure, shortened: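 Eurofins KinaseProfiler radiometric panel, compound at 1 μM, ATP at 10 μM or within 15 μM of apparent Km. For Nek1 (1−505): 8 mM MOPS pH 7.0, 0.2 mM EDTA, 250 μM peptide, 10 mM Mg acetate, [γ-33P]-ATP, 40 min at room temperature. Stopped with 0.5% phosphoric acid, filtermat spotting, scintillation counting. Mean of two independent experiments.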

[3] = molecular target: T1, Serine/threonine-protein kinase Nek1; test: Inhibition of human recombinant NEK1 (1 to 505 residues) using RLGRDKYKTLRQIRQ as substrate incubated for 40 mins in presence of [gamma-33P]-ATP by radiometric scintillation counting assay
Procedure, shortened: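 Eurofins IC50Profiler radiometric assay on recombinant human Nek1 (1−505), ATP at 10 μM or 90 μM (near Km). Nine concentrations at half-log steps from 10 μM to 1 nM, with vehicle controls. IC50 and 95% CI obtained by four-parameter nonlinear regression. Mean of two independent experiments.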

pIC50 [1] | Activity [2] [%] | pIC50 [3] | SMILES
< 5.00 | 45 | – | CN1CCN(S(=O)(=O)c2ccc(-c3ccnc4[nH]ccc34)cc2)CC1
5.15 | 37 | 5.37 | CN(C)CCNS(=O)(=O)c1ccc(-c2ccnc3[nH]ccc23)cc1
5.24 | 32 | – | CC(C)(O)CNS(=O)(=O)c1ccc(-c2ccnc3[nH]ccc23)cc1
5.18 | 37 | – | O=S(=O)(NCCN1CCCCC1)c1ccc(-c2ccnc3[nH]ccc23)cc1
4.57 | 51 | – | O=S(=O)(NCCN1CCOCC1)c1ccc(-c2ccnc3[nH]ccc23)cc1
5.80 | 25 | – | O=S(=O)(N[C@@H](CO)Cc1ccc(O)cc1)c1ccc(-c2ccnc3[nH]ccc23)cc1
– | 49 | – | CC(C)(C)OC(=O)NCCNS(=O)(=O)c1ccc(-c2ccnc3[nH]ccc23)cc1
6.00 | 19 | – | O=S(=O)(N[C@H](CO)Cc1c[nH]c2ccccc12)c1ccc(-c2ccnc3[nH]ccc23)cc1
5.70 | 33 | – | O=S(=O)(N[C@H](CO)Cc1ccc(O)cc1)c1ccc(-c2ccnc3[nH]ccc23)cc1
< 4.52 | 44 | – | COCCNS(=O)(=O)c1ccc(-c2ccnc3[nH]ccc23)cc1
4.54 | 89 | – | O=C(NCCO)c1ccc(-c2ccnc3[nH]ccc23)cc1
– | 94 | – | O=C(O)[C@H](Cc1ccccc1)NS(=O)(=O)c1ccc(-c2ccnc3[nH]ccc23)cc1
5.49 | 12 | 5.70 | O=S(=O)(NCCO)c1ccc(-c2ccnc3[nH]ccc23)cc1
5.57 | 46 | – | CN(CCO)S(=O)(=O)c1ccc(-c2ccnc3[nH]ccc23)cc1
5.72 | 19 | – | O=S(=O)(N[C@H](CO)Cc1ccccc1)c1ccc(-c2ccnc3[nH]ccc23)cc1
5.89 | 16 | – | O=S(=O)(N[C@@H](CO)Cc1ccccc1)c1ccc(-c2ccnc3[nH]ccc23)cc1
5.00 | 68 | – | CCN(CC)CCNS(=O)(=O)c1ccc(-c2ccnc3[nH]ccc23)cc1
5.06 | 49 | – | CC(=O)OCCNS(=O)(=O)c1ccc(-c2ccnc3[nH]ccc23)cc1
